From ChEMBL document CHEMBL3784986, “Discovery and Characterization of Biased Allosteric Agonists of the Chemokine Receptor CXCR3” (J Med Chem, 2016)
The source made the active and inactive calls. The rule behind the calls is not given here.

Key:
[1] = target: T1, C-X-C chemokine receptor type 3 (Homo sapiens) (UniProt P49682); assay: Positive allosteric modulation of ProLink1-tagged wild type CXCR3 (unknown origin) expressed in HEK293T cells assessed as beta-arrestin-2 recruitment at 10 uM incubated for 4 hrs by chemiluminescence-based microplate reader method; format: cell-based; conditions: HEK-293T
T1 sequence (whole entry): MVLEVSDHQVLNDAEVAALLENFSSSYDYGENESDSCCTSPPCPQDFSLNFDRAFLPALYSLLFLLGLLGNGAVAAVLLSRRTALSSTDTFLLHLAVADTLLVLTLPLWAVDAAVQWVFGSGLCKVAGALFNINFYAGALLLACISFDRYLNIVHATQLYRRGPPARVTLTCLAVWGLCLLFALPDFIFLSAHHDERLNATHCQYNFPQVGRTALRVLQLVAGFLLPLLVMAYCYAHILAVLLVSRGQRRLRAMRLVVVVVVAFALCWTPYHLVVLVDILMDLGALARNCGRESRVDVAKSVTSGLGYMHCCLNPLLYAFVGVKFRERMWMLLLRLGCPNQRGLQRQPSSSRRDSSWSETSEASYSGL
Method in brief: (§1)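 HEK293 cells stably expressing β-gal enzyme acceptor, transiently transfected with PK1- or PK2-tagged wild-type CXCR3, 2000 cells/well, grown overnight at 37 °C. Compounds or CXCL11 in PBS pH 7.4 with 0.20% BSA added for 4 h. Detection mix 60 min at room temperature, then chemiluminescence read. Efficacy expressed as % of CXCL11 effect. Two to three experiments in triplicate.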

[2] = target: T1, C-X-C chemokine receptor type 3 (Homo sapiens); assay: Positive allosteric modulation of human CXCR3 expressed in HEK293T cell membranes after 30 mins by [35S]GTPgammaS incorporation assay relative to CXCL11; format: functional; conditions: HEK-293T
Method in brief: (§2)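 Membranes from HEK293 cells stably expressing CXCR3 (30 µg/mL protein) in 20 mM HEPES, 10 mM MgCl2, 100 mM NaCl, 100 mg/L saponin, pH 7.4. Compound plus 1 µM GDP preincubated 30 min at 37 °C, then 0.10 nM [35S]GTPγS added for 30 min at 37 °C. Filtered on GF/B and counted. Efficacy expressed as % of CXCL11. Three experiments in triplicate, pEC50 by nonlinear regression.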

[3] = target: T1, C-X-C chemokine receptor type 3 (Homo sapiens); assay: Inhibition of CXCL10-mediated activation of human CXCR3 expressed in HEK cells; format: cell-based; conditions: HEK293
[4] = target: T1, C-X-C chemokine receptor type 3 (Homo sapiens); assay: Induction of C-terminal eGFP-tagged CXCR3 (unknown origin) internalization expressed in HEK293T cells at 1 to 10 uM after 60 mins by scanning laser confocal microscopy; format: cell-based; conditions: HEK-293T
Method in brief: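 HEK293T cells transiently transfected with C-terminally eGFP-tagged CXCR3, moved to poly-L-lysine coverslips at 24 h. Two days post-transfection, treated 60 min at 37 °C with compound (10 µM and 1 µM) or 100 nM CXCL11. Fixed in 4% paraformaldehyde and imaged by confocal laser scanning microscopy.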

[5] = target: T1, C-X-C chemokine receptor type 3 (Homo sapiens); assay: Positive allosteric modulation of CXCR3 (unknown origin) expressed in HEK293 cells assessed as induction of cell migration at 100 nM after 5 hrs by transwell migration assay relative to control; format: cell-based
Method in brief: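 HEK293 cells transiently transfected with CXCR3 by calcium phosphate, used 48 h later, serum-starved. Compound placed in lower (source) chamber in 0.2% serum DMEM. Cells (1 × 10^5/well) in upper chamber, 5 h migration at 37 °C. Crystal-violet-stained migrated cells counted in 5 predefined areas and compared with buffer control.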

[6] = target: T1, C-X-C chemokine receptor type 3 (Homo sapiens); assay: Inhibition of CXCL11-mediated activation of human CXCR3 expressed in HEK cells; format: cell-based; conditions: HEK293
[7] = target: T1, C-X-C chemokine receptor type 3 (Homo sapiens); assay: Positive allosteric modulation of ProLink1-tagged wild type CXCR3 (unknown origin) expressed in HEK293T cells assessed as beta-arrestin-2 recruitment incubated for 4 hrs by chemiluminescence-based microplate reader method; format: cell-based; conditions: HEK-293T; method in brief: as §1
[8] = target: T1, C-X-C chemokine receptor type 3 (Homo sapiens); assay: Antagonist activity at CXCR3 (unknown origin) expressed in HEK293 cells assessed as inhibition of CXCL11-mediated cell migration after 5 hrs by transwell migration assay; format: cell-based
Method in brief: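 CXCR3-transfected HEK293 cells (calcium phosphate, used 48 h post-transfection), serum-starved, pre-incubated 15 min with compound. Compound present in both upper chamber (1 × 10^5 cells/well, 0.2% serum DMEM) and lower chamber containing CXCL11. Migration 5 h at 37 °C. Migrated cells fixed in 3.7% formaldehyde, stained with crystal violet, counted in 5 predefined areas.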

[9] = target: T1, C-X-C chemokine receptor type 3 (Homo sapiens); assay: Displacement of [125I]CXCL11 from human CXCR3 isoform 1 expressed in African green monkey COS7 cells at 1 uM after 3 hrs by liquid scintillation counting method; format: cell-based; conditions: COS-7
Method in brief: (§3)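 Cells washed in 50 mM HEPES/5 g/L BSA and chilled 15 min at 4 °C. Ligands added, then 10-15 pM [125I]CXCL11 (Chloramine-T labelled, HPLC-purified). Incubation 3 h at 4 °C, washes, bound radioactivity read by liquid scintillation.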

[10] = target: T1, C-X-C chemokine receptor type 3 (Homo sapiens); assay: Displacement of [125I]CXCL11 from human CXCR3 isoform 1 expressed in African green monkey COS7 cells after 3 hrs by liquid scintillation counting method; format: cell-based; conditions: COS-7; method in brief: as §3
[11] = Cytotoxicity against HEK293T cells expressing CXCR3 at 10 uM incubated overnight by ApoTox-Glo Triplex assay; format: cell-based; conditions: human, hek-293t
Method in brief: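 10,000 HEK293T cells stably expressing CXCR3 incubated overnight with compound at 10 µM. ApoTox-Glo triplex. Viability read by fluorescence at 400Ex/505Em (GF-AFC) and cytotoxicity at 485Ex/520Em (bis-AAF-R110), each after a 30 min reagent step. Caspase-3/7 luminescence then read after a further 30 min.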

[12] = target: T1, C-X-C chemokine receptor type 3 (Homo sapiens); assay: Positive allosteric modulation of ProLink1-tagged wild type CXCR3 (unknown origin) expressed in HEK293T cells assessed as beta-arrestin-2 recruitment incubated for 4 hrs by chemiluminescence-based microplate reader method relative to CXCL11; format: cell-based; conditions: HEK-293T; method in brief: as §1
[13] = target: T1, C-X-C chemokine receptor type 3 (Homo sapiens); assay: Positive allosteric modulation of ProLink2-tagged wild type CXCR3 (unknown origin) expressed in HEK293T cells assessed as beta-arrestin-2 recruitment incubated for 4 hrs by chemiluminescence-based microplate reader method relative to CXCL11; format: cell-based; conditions: HEK-293T; method in brief: as §1
[14] = target: T1, C-X-C chemokine receptor type 3 (Homo sapiens); assay: Positive allosteric modulation of human CXCR3 expressed in HEK293T cell membranes after 30 mins by [35S]GTPgammaS incorporation assay; format: functional; conditions: HEK-293T; method in brief: as §2
[15] = target: T1, C-X-C chemokine receptor type 3 (Homo sapiens); assay: Effect on CXCL11-induced beta-arrestin-2 recruitment to wild type CXCR3 (unknown origin) expressed in HEK293T cells at 10 to 1000 nM incubated for 4 hrs by chemiluminescence-based microplate reader method; format: cell-based; conditions: HEK-293T
[16] = target: T1, C-X-C chemokine receptor type 3 (Homo sapiens); assay: Induction of FLAG-tagged CXCR3 (unknown origin) internalization expressed in HEK293T cells at 10 uM after 60 mins by ELISA; format: cell-based; conditions: HEK-293T
Method in brief: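 FLAG-CXCR3-transfected HEK293T cells replated on poly-D-lysine. At 48 h, serum-free DMEM with compound (10 µM) or CXCL11 (100 nM) for 1 h at 37 °C. Cells fixed in 4% formaldehyde. Surface receptor detected with anti-FLAG antibody and peroxidase-conjugated anti-mouse IgG, o-phenylenediamine substrate, stopped with 1M H2SO4, absorbance at 492 nm.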

| SMILES | Activity [1] [%] | Efficacy [2] | inhibition [3] | Activity [4] | fold change (FC) [5] | inhibition [6] | pEC50 [7] | inhibition [8] | inhibition [9] | inhibition [10] | Activity [11] | Efficacy [12] | Efficacy [13] [%] | pEC50 [14] | Activity [15] | Activity [16] |
| --- | --- | --- | --- | --- | --- | --- | --- | --- | --- | --- | --- | --- | --- | --- | --- | --- |
| CC(C)(C)OC(=O)NCCCC[C@H](NC(=O)[C@@H]1Cc2ccccc2CN1C(=O)CCC(=O)c1ccccc1)C(=O)NCC(c1ccccc1)c1ccccc1 | 70 | 47% | – | – | – | – | – | – | – | – | – | – | – | – | – | – |
| COc1ccc(C(=O)CCC(=O)N2Cc3ccccc3C[C@H]2C(=O)NCCCC[C@H](NC(=O)OC(C)(C)C)C(=O)NCC(c2ccccc2)c2ccccc2)cc1 | – | 50% | inactive | inactive | 0.25 | inactive | inactive | inactive | inactive | inactive | Non-toxic | inactive | – | – | – | – |
| CC(C)(C)OC(=O)N[C@@H](CCCCNC(=O)[C@@H]1Cc2ccccc2CN1C(=O)CCC(=O)c1ccccc1)C(=O)NCC(c1ccccc1)c1ccccc1 | – | inactive | inactive | Active | 0.25 | inactive | – | inactive | inactive | inactive | Non-toxic | 30% | 66 | inactive | inactive | Active |
